Consider 21 compounds from ChEMBL document CHEMBL1145070, “Potent, small-molecule inhibitors of human mast cell tryptase. Antiasthmatic action of a dipeptide-based transition-state analogue containing a benzothiazole ketone” (J Med Chem, 2003).

One may read the Ki as a measure of affinity in units of concentration, obtained from inhibition or displacement. Read a high Ki as weaker binding. As a reminder, the IC50 is the point on the concentration scale where inhibition reaches its midpoint.

Assay [1] concerns Cationic trypsin (Bos taurus). Briefly: Beta-Trypsin inhibitory activity of compound was determined; NA= not active (<10% inhibition at 100 uM).
Assay [2] concerns the target T1, Tryptase beta-1 (Homo sapiens, UniProt Q15661). Kind of assay: Inhibitory activity of compound was determined against human Tryptase beta; NA= not active (<10% inhibition at 100 uM). An outline of the steps:
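β-Tryptase chromogenic assay, with absorbance read at 405 nm at 37 °C for 30 min after enzyme addition. […] Percent inhibition came from initial slopes versus the no-inhibitor control, fitted with a four-parameter logistic model.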
Target sequence in this assay (Q15661 31-275 limits assumed): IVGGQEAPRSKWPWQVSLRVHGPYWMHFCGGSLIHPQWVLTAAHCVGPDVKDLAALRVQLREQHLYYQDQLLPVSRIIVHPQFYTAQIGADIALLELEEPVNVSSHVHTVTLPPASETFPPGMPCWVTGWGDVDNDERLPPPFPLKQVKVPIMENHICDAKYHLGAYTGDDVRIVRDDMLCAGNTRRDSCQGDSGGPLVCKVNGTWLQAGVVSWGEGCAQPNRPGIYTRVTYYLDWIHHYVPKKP

In assay [3] the target is Thrombin & trypsin (Homo sapiens) (UniProt P00734+P07477+P07478+P35030). Kind of assay: Ratio of Ki value thrombin to that of Ki value of tryptase. Type of assay: protein assay.
The nature of assay [4]: Ratio of Ki value plasmin to that of Ki value of tryptase.
Assay [5] deals with T1, Tryptase beta-1. Briefly: In vitro inhibition of human Tryptase beta.
Target sequence in this assay (Q15661 whole entry): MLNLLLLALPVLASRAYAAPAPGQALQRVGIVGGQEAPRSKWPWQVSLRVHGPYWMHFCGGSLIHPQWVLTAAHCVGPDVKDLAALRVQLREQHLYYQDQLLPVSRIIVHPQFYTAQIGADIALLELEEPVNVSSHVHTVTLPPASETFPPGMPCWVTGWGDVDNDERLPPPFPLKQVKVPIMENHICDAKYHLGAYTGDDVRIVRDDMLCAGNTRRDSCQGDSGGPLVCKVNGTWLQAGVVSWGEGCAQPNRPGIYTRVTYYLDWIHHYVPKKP
A short description of assay [6]: Ratio of Ki value kallikrein to that of Ki value of tryptase.
The test system of assay [7] is Cationic trypsin (Bos taurus). Kind of assay: Ratio of Ki value of bovine trypsin to that of Ki value of tryptase.
Assay [8] has as its target T1, Tryptase beta-1. Kind of assay: Inhibitory activity of compound was determined against human Tryptase beta.
Target sequence in this assay (Q15661 whole entry): as above

Molecules are shown by their SMILES. Activity calls are given as the source filed them. A value given as a limit tells only on which side of the number the result lay.

Consider `CC(=O)N1CCC[C@H]1C(=O)NC(CCCN=C(N)N)C(O)c1nc2ccccc2s1` (some centres undefined), for which the NA entry (in assay [1]; on Tryptase beta-1 [2]) was “inactive” throughout. As for `N=C(N)NCCC[C@H](NC(=O)c1ccc2ccccc2c1O)C(=O)N1CCCC1C(N)=O` (some centres undefined), the Selectivity in assay [3] is 1.3; in assay [4], greater than 3000; in assay [6] it was greater than 3000; in assay [7], 0.5. For the same compound, at Tryptase beta-1 [5], the affinity, expressed as Ki, was 330 nM. Compound `CC(=O)N1CC[C@H]1C(=O)N[C@@H](CCCN=C(N)N)C(=O)c1nc2ccccc2s1` returned an inhibition constant Ki at Tryptase beta-1 [5] of 20 nM. The compound `N=C(N)NCCC[C@H](NC(=O)[C@@H]1CCCN1Cc1ccccc1)C(=O)c1nc2ccccc2s1` had a Ki at Tryptase beta-1 [5] of 250 nM. At Tryptase beta-1 [5], `CC(=O)N[C@@H](CC(C)C)C(=O)N[C@@H](CCCN=C(N)N)C(=O)c1nc2ccccc2s1` displayed an inhibitory constant (Ki) of 41 nM. Same read-out and setting: with `CC(=O)N1C[C@H](O)C[C@H]1C(=O)NC(CCCN=C(N)N)C(=O)c1nccs1` (some centres undefined) the figure was 180 nM. On the same count and under the same terms, with `N=C(N)NCCCC(NC(=O)C1CCCC1)C(=O)c1nc2ccccc2s1` (centres undefined) the figure was 88 nM; with `N=C(N)c1ccc2nc(Cc3nc4ccc(C(=N)N)cc4[nH]3)[nH]c2c1`, 140 nM.

On Tryptase beta-1 [5], `CC(=O)N1CCC[C@H]1C(=O)N[C@@H](CCCN=C(N)N)C(=O)c1nc2ccccc2s1` showed an inhibitory constant (Ki) of 19 nM. On the same count and under the same terms, with `CC(=O)NCC(=O)N[C@@H](CCCN=C(N)N)C(=O)c1nc2ccccc2s1` the figure was 470 nM; with `CN[C@H](Cc1ccccc1)C(=O)N1CCC[C@H]1C(=O)N[C@@H](CCCN=C(N)N)C(=O)c1nc2ccccc2s1`, 6.5 nM. On the same count and under the same terms, with `COS(=O)(=O)N1CCC[C@H]1C(=O)N[C@@H](CCCN=C(N)N)C(=O)c1nc2ccccc2s1` the figure was 33 nM. For the compound `N=C(N)NCCCCC(=O)c1nc2ccccc2s1`, the NA entry (in assay [1]; at Tryptase beta-1 [2]) was “inactive” in each case. `CC(=O)N1CCC[C@@H]1C(=O)N[C@@H](CCCN=C(N)N)C(=O)c1nc2ccccc2s1` yielded an IC50 against Tryptase beta-1 [8] of 2 nM. Also, on Tryptase beta-1 [5], the Ki turned out to be 14000 nM. `CC(=O)N1C[C@H](O)C[C@H]1C(=O)N[C@@H](CCCNC(=N)N)C(=O)c1nc2ccccc2s1` (stereo in doubt; (2S) 6): on Tryptase beta-1 [5], the Ki stood at 10 nM. The same measure, in the same setting: with `CC(=O)N1C[C@H](O)C[C@H]1C(=O)N[C@@H](CCCNC(=N)N)C(=O)c1nc2ccccc2s1` the figure was 22 nM; with `CC(=O)N1CC=C[C@H]1C(=O)N[C@@H](CCCN=C(N)N)C(=O)c1nc2ccccc2s1`, 38 nM; with `CC(=O)N1CC(=O)C[C@H]1C(=O)N[C@@H](CCCN=C(N)N)C(=O)c1nc2ccccc2s1`, 73 nM.

Compound `CC(=O)N1C[C@H](O)C[C@H]1C(=O)N[C@@H](CCCNC(=N)N)C(=O)c1nc2ccccc2s1` (stereo in doubt; (2R) 6) returned an inhibition constant (Ki) on Tryptase beta-1 [5] of 380 nM. Regarding `CCCC(NC(=O)[C@@H]1C[C@@H](O)CN1C(C)=O)C(=O)c1nc2ccccc2s1` (some centres undefined), the NA entry (in assay [1]; at Tryptase beta-1 [2]) was “inactive” in each case. Regarding `CC(=O)N1C[C@H](O)C[C@H]1C(=O)NC(CCCN)C(=O)c1nc2ccccc2s1` (some centres undefined), the Ki on Tryptase beta-1 [5] stood at 90 nM.
